# In ChEMBL document CHEMBL1148546, “3-Arylpiperazinylethyl-1H-pyrrolo[2,3-d]pyrimidine-2,4(3H,7H)-dione derivatives as novel, high-affinity and selective alpha(1)-adrenoceptor ligands” (Bioorg Med Chem Lett, 2006):
# Columns and labels:
# [1] = target: T1, Adrenergic receptor alpha-1 (Homo sapiens, UniProt P35348+P25100+P35368); assay: Binding affinity to adrenergic alpha-1 receptor; assay type: protein assay
# T1 sequence (P35348 whole entry): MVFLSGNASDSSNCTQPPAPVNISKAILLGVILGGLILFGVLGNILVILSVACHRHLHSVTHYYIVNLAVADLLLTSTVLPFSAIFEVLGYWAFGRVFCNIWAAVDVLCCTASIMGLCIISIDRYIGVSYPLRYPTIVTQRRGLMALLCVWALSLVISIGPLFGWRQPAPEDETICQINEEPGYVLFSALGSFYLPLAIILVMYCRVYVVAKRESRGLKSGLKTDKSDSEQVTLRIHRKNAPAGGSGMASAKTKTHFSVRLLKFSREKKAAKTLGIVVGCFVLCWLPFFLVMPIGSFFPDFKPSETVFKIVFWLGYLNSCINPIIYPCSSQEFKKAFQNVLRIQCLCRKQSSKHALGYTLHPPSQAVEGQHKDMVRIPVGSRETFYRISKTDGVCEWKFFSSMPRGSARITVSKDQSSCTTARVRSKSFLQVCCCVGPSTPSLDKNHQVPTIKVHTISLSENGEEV
# T1 sequence (P25100 whole entry): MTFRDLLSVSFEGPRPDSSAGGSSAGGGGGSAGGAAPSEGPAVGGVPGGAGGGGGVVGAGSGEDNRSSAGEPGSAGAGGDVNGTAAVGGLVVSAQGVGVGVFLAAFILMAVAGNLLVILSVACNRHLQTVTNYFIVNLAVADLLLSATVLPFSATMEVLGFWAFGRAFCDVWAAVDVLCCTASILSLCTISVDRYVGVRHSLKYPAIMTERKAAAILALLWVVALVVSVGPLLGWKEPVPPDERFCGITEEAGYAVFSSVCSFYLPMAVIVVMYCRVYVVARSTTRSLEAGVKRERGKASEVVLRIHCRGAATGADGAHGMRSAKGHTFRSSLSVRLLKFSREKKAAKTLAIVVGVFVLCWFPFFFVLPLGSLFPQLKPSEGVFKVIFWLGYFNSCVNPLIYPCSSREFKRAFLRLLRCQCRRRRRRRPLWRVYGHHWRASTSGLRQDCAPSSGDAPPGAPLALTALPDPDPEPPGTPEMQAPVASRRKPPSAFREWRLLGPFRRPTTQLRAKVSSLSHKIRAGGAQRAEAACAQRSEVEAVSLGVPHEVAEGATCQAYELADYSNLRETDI
# T1 sequence (P35368 whole entry): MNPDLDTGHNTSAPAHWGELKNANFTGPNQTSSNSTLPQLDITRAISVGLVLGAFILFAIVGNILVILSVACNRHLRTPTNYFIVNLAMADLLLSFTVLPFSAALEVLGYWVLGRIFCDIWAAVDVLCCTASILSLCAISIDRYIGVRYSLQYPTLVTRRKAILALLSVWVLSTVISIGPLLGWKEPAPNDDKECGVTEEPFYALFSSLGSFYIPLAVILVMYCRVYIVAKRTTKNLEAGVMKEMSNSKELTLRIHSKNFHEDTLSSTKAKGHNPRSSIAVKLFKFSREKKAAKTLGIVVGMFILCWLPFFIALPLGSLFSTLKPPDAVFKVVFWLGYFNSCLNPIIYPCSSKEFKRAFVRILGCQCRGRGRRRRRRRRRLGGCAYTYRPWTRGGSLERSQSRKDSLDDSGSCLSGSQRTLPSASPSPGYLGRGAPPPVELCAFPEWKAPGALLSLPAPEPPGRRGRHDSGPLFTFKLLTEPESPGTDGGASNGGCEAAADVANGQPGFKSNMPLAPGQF
# Homo sapiens [2] = organism: Homo sapiens; assay: Selectivity for 5HT1A over adrenergic alpha-1 receptor
# Method in brief: (§1)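 Selectivity is the ratio of Ki at 5-HT1A, D1 or D2 to Ki at α1. Ki values are means (±SD) of three separate experiments.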
# [3] = target: T2, 5-hydroxytryptamine receptor 1A (Homo sapiens, UniProt P08908); assay: Binding affinity to 5HT1A
# T2 sequence (P08908 whole entry): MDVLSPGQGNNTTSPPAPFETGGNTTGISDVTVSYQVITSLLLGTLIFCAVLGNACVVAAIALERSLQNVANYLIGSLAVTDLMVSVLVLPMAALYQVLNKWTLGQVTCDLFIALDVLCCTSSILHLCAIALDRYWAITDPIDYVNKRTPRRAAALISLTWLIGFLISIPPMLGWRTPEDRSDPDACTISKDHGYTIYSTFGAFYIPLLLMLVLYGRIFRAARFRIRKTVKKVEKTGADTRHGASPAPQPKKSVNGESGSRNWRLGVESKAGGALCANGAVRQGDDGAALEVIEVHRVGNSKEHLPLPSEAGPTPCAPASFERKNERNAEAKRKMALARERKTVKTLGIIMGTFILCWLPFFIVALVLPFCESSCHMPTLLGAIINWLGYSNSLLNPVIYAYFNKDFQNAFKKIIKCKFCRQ
# D(2) dopamine receptor = D(2) dopamine receptor (Homo sapiens, UniProt P14416); assay: Binding affinity to dopamine D2 receptor
# Chain of D(2) dopamine receptor (P14416 whole entry): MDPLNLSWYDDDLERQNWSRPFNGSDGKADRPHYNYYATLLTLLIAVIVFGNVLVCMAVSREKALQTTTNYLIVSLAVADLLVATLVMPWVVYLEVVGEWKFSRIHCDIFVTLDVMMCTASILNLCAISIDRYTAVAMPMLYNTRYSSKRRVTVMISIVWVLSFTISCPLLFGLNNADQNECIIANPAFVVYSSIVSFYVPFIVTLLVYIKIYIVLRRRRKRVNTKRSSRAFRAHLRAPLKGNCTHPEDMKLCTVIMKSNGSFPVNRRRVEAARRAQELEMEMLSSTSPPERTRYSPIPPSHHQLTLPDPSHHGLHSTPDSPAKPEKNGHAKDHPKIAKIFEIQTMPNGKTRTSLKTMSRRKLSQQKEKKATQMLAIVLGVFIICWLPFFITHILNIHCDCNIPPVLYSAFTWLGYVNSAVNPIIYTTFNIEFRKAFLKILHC
# [4] = Selectivity for dopamine D2 over adrenergic alpha-1 receptor; method in brief: as §1
# D(1A) dopamine receptor = D(1A) dopamine receptor (Homo sapiens, UniProt P21728); assay: Binding affinity to dopamine D1 receptor
# Chain of D(1A) dopamine receptor (P21728 whole entry): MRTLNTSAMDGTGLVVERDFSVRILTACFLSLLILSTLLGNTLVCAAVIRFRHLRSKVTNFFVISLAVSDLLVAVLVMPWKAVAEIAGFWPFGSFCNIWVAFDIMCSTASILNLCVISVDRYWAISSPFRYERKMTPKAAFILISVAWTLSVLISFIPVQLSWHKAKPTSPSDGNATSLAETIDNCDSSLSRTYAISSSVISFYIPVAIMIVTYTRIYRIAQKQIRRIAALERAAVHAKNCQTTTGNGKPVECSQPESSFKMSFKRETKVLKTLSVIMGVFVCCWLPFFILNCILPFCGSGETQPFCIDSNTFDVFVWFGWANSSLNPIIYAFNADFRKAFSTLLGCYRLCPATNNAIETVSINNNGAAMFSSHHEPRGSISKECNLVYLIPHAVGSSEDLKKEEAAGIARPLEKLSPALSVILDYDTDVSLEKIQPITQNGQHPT
# Homo sapiens [5] = organism: Homo sapiens; assay: Selectivity for dopamine D1 over adrenergic alpha-1 receptor; method in brief: as §1
Ki [1],Ratio Ki (Homo sapiens [2]),Ki [3],Ki (D(2) dopamine receptor),Ratio Ki [4],Ki (D(1A) dopamine receptor),Ratio Ki (Homo sapiens [5]),Compound
2.18 nM,8.8,19.1 nM,,,,,COc1ccccc1N1CCN(CCn2c(=O)[nH]c3[nH]c(-c4ccccc4Cl)cc3c2=O)CC1
4.71 nM,327,1540 nM,137 nM,29,516 nM,110,O=c1[nH]c2[nH]c(-c3ccccc3)cc2c(=O)n1CCN1CCN(c2ccccc2Cl)CC1
1.99 nM,61,122 nM,,,,,COc1ccccc1N1CCN(CCn2c(=O)[nH]c3[nH]c(-c4ccccc4)cc3c2=O)CC1
1.19 nM,248,295 nM,,,,,COc1ccccc1N1CCN(CCn2c(=O)[nH]c3[nH]c(-c4ccccc4C)cc3c2=O)CC1
2.8 nM,518,1450 nM,627 nM,224,1040 nM,371,Cc1ccccc1-c1cc2c(=O)n(CCN3CCN(c4ccccc4Cl)CC3)c(=O)[nH]c2[nH]1
4.08 nM,98,401 nM,,,,,COc1ccccc1N1CCN(CCn2c(=O)[nH]c3[nH]c(-c4ccc(Cl)cc4)cc3c2=O)CC1
1.63 nM,97,157 nM,,,,,COc1ccccc1-c1cc2c(=O)n(CCN3CCN(c4ccccc4OC)CC3)c(=O)[nH]c2[nH]1
4.97 nM,67,333 nM,,,,,COc1ccccc1N1CCN(CCn2c(=O)[nH]c3[nH]c(-c4ccc(C)cc4)cc3c2=O)CC1
3.32 nM,310,1030 nM,363 nM,109,8550 nM,> 2500,COc1ccccc1-c1cc2c(=O)n(CCN3CCN(c4ccccc4Cl)CC3)c(=O)[nH]c2[nH]1
6.28 nM,10,64.9 nM,356 nM,57,567 nM,90,O=c1[nH]c2[nH]c(-c3ccccc3Cl)cc2c(=O)n1CCN1CCN(c2ccccc2Cl)CC1
5.47 nM,21,113 nM,,,,,COc1ccc(-c2cc3c(=O)n(CCN4CCN(c5ccccc5OC)CC4)c(=O)[nH]c3[nH]2)cc1
